ChEMBL document CHEMBL1126254, “Specific inhibition of HIV-1 protease by boronated porphyrins” (J Med Chem, 1992)

Columns and labels:
COS A6 = assay: (§1) Cytotoxicity on COS A6 cells in the absence of 10% fetal calf serum(FCS); format: functional
In short: (§2)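 COS A6 cells, which are cloned progeny that constitutively release viral capsids, were cultured without fetal calf serum and exposed to compound. Viability was read by MTT stain assay, and the LD50 was derived from it.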

[1] = target: T1, Human immunodeficiency virus type 1 protease (Human immunodeficiency virus 1, UniProt Q72874); assay: Inhibition of HIV-1 protease in 10% fetal calf serum(FCS)
In short: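 COS A6 cells, which constitutively release viral capsids, were exposed to inhibitor in Dulbecco's PBS for 15 min. An equal volume of medium with 10% FCS plus inhibitor was then added and incubation continued for 3.75 h. Capsids were isolated from the supernatant, and polyprotein processing was scored as p24 by ELISA.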

[2] = as §1; format: functional; conditions: read-out: LD50 (the source's name); in short: as §2
[3] = target: T1, Human immunodeficiency virus type 1 protease; assay: Inhibition of HIV-1 protease in 5%DMSO
In short: (§3)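 Purified recombinant HIV PR activity was followed by cleavage of a decapeptide substrate. Incubation was 30–45 min at 37 °C, and hydrolysis products were quantified by HPLC.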

[4] = target: Human immunodeficiency virus type 2 pol protein (Human immunodeficiency virus 2, UniProt P88142); assay: Inhibition of HIV-2 protease in 5%DMSO; in short: as §3
[5] = target: T1, Human immunodeficiency virus type 1 protease; assay: Inhibitory concentration against HIV-1 protease in the absence of DMSO
In short: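 The water-soluble dipotassium salt was tested against aspartyl proteases with no DMSO present, and IC50 values were determined.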

[6] = target: HIV-2 protease (Human immunodeficiency virus 2); assay: Inhibitory concentration against HIV-2 protease in the absence of DMSO

Sequence of Human immunodeficiency virus type 2 pol protein (P88142 whole entry): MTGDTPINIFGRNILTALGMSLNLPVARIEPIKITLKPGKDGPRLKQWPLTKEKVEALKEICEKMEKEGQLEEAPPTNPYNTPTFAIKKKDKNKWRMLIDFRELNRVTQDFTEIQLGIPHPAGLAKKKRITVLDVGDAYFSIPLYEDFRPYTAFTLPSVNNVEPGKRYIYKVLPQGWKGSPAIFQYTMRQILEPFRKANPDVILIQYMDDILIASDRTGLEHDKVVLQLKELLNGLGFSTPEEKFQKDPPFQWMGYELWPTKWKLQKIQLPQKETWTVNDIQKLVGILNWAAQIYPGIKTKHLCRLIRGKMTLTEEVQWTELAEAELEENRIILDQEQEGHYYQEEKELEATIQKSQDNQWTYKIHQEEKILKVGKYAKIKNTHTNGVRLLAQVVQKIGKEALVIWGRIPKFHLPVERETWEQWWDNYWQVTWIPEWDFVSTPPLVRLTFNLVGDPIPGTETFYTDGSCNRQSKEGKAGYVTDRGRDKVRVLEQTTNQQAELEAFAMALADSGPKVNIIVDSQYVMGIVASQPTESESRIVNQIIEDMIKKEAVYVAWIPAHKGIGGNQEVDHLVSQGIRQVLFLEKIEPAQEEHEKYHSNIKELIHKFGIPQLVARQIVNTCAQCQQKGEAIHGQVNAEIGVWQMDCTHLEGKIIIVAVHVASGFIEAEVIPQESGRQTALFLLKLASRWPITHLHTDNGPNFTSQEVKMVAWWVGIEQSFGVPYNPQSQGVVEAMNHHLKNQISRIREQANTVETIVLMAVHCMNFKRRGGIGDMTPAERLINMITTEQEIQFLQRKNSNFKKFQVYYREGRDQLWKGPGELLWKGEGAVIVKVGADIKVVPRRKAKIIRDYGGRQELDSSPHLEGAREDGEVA

Row | Compound | LD50 (COS A6) [µM] | IC50 [1] [µM] | CC50 ([2]; COS A6) [µM] | IC50 [3] [µM] | IC50 [4] [µM] | IC50 [5] [µM] | IC50 [6] [µM] | CC50 [2] [µM]
1 | 3-[18-(2-Carboxy-ethyl)-8,13-bis-(1,2-diacetoxy-ethyl)-3,7,12,17-tetramethyl-22,24-dihydro-porphin-2-yl]-propionic acid;Co complex [listing 1 of 2 here] | 150 |  |  |  |  |  |  | 
2 | 3-[18-(2-Carboxy-ethyl)-8,13-bis-(1,2-diacetoxy-ethyl)-3,7,12,17-tetramethyl-22,24-dihydro-porphin-2-yl]-propionic acid;Mn complex | 70 |  |  |  |  |  |  | 
3 | CC1=C(CCC(=O)O)c2cc3[nH]c(cc4[nH]c(cc5nc(cc1n2)C(C)=C5C(COC(=O)C1=CCC1)OC(=O)C1=CCC1)c(C)c4C(COC(=O)C1=CCC1)OC(=O)C1=CCC1)c(C)c3CCC(=O)O (stereo unspecified) |  | 10 | 25 | 0.7 | 1.55 | 0.9 |  | 
4 | 3-[18-(2-Carboxy-ethyl)-8,13-bis-(1,2-diacetoxy-ethyl)-3,7,12,17-tetramethyl-22,24-dihydro-porphin-2-yl]-propionic acid;Cu complex [listing 1 of 2 here] |  |  |  |  |  |  | 0.47 | 
5 | CC1=C(C(COC(=O)c2ccc(N(C)C)cc2)OC(=O)c2ccc(N(C)C)cc2)c2cc3nc(cc4[nH]c(cc5[nH]c(cc1n2)c(C)c5CCC(=O)O)c(CCC(=O)O)c4C)C(C(COC(=O)c1ccc(N(C)C)cc1)OC(=O)c1ccc(N(C)C)cc1)=C3C (stereo unspecified) |  | 75 | > 250 | 7 | 18 |  |  | 
6 | CC1=C(C(COC(=O)c2ccc3ccccc3c2)OC(=O)c2ccc3ccccc3c2)c2cc3nc(cc4[nH]c(cc5[nH]c(cc1n2)c(C)c5CCC(=O)O)c(CCC(=O)O)c4C)C(C(COC(=O)c1ccc2ccccc2c1)OC(=O)c1ccc2ccccc2c1)=C3C (stereo unspecified) |  | > 150 | 250 | 14 | 23 |  |  | 
7 | CC1=C(C(O)CO)c2cc3nc(cc4[nH]c(cc5[nH]c(cc1n2)c(C)c5CCC(=O)O)c(CCC(=O)O)c4C)C(C(O)CO)=C3C (stereo unspecified) |  | > 200 | 250 | 280 | 480 |  |  | 
8 | CC1=C(CCC(=O)O)c2cc3[nH]c(cc4[nH]c(cc5nc(cc1n2)C(C)=C5C(COC(=O)C1=CC1)OC(=O)C1=CC1)c(C)c4C(COC(=O)C1=CC1)OC(=O)C1=CC1)c(C)c3CCC(=O)O (stereo in doubt) |  | > 150 |  | 12 | 11 |  |  | 250
9 | 3-[18-(2-Carboxy-ethyl)-8,13-bis-(1,2-diacetoxy-ethyl)-3,7,12,17-tetramethyl-22,24-dihydro-porphin-2-yl]-propionic acid;Cu complex [listing 2 of 2 here] | 80 |  |  |  |  |  |  | 
10 | CC[C@H](C)[C@H](NC(=O)[C@H](C(C)C)[C@@H](O)[C@H](O)[C@H](CC1CCCCC1)NC(=O)[C@H](Cc1c[nH]cn1)NC(=O)COc1cccc2ccccc12)C(=O)NCc1ccccn1 |  | 0.75 | 45 | < 0.001 | 0.03 |  |  | 
11 | 3-[18-(2-Carboxy-ethyl)-8,13-bis-(1,2-diacetoxy-ethyl)-3,7,12,17-tetramethyl-22,24-dihydro-porphin-2-yl]-propionic acid;Co complex [listing 2 of 2 here] |  | 25 |  |  |  |  |  | 
12 | C=CC1=C(C)c2cc3[nH]c(cc4nc(cc5[nH]c(cc1n2)c(C)c5CCC(=O)O)C(CCC(=O)O)=C4C)c(C)c3C=C [PROTOPORPHYRIN] |  | > 200 | < 50 | 300 | 500 |  |  | 
13 | CC1=C(C(COC(=O)c2ccccc2)OC(=O)c2ccccc2)c2cc3nc(cc4[nH]c(cc5[nH]c(cc1n2)c(C)c5CCC(=O)O)c(CCC(=O)O)c4C)C(C(COC(=O)c1ccccc1)OC(=O)c1ccccc1)=C3C (stereo unspecified) |  | > 100 | 250 | 14 | 30 |  |  | 
14 | CC1=C(C(COC(=O)C23C[C@H]4C[C@@H](C2)C[C@@H](C3)C4)OC(=O)C23C[C@H]4C[C@@H](C2)C[C@@H](C3)C4)c2cc3nc(cc4[nH]c(cc5[nH]c(cc1n2)c(C)c5CCC(=O)O)c(CCC(=O)O)c4C)C(C(COC(=O)C12C[C@H]4C[C@@H](C1)C[C@@H](C2)C4)OC(=O)C12C[C@H]4C[C@@H](C1)C[C@@H](C2)C4)=C3C (stereo partly specified) |  |  | 250 | 5 | 13 |  |  | 
